ChEMBL document CHEMBL4184106, “Discovering alkylamide derivatives of bexarotene as new therapeutic agents against triple-negative breast cancer” (Bioorg Med Chem Lett, 2018)
Active and inactive are the calls of the source. No cut-off for these calls is given here.

Legend:
[1] = tested on: MDA-MB-231; test: Induction of apoptosis in human MDA-MB-231 cells assessed as ratio of cleaved caspase-9 to beta-actin level at 5 uM by western blot analysis (reference value: 1); assay type: functional
[2] = tested on: MDA-MB-231; test: Effect on beta-catenin translocation in cytosolic fraction of human MDA-MB-231 cells assessed as ratio of beta-catenin to beta-actin level at 10 uM by Western blot analysis (reference value: 1); assay type: functional
[3] = tested on: BT-549; test: Induction of apoptosis in nuclear fractions of human BT549 cells assessed as ratio of cleaved PARP to beta-actin level at 5 uM by western blot analysis (reference value: 1)
[4] = tested on: MDA-MB-231; test: Induction of apoptosis in nuclear fractions of human MDA-MB-231 cells assessed as ratio of PARP to beta-actin level at 10 uM by western blot analysis (reference value: 1); assay type: functional
[5] = tested on: BT-549; test: Effect on beta-catenin translocation in cytosolic fraction of human BT549 cells assessed as ratio of beta-catenin to beta-actin level at 10 uM by Western blot analysis (reference value: 1); assay type: functional
[6] = tested on: BT-549; test: Effect on beta-catenin translocation in nuclear fraction of human BT549 cells assessed as ratio of beta-catenin to beta-actin level at 10 uM by Western blot analysis (reference value: 1); assay type: functional
[7] = tested on: MDA-MB-231; test: Inhibition of mammosphere formation in human MDA-MB-231 cells assessed as ratio of KLF4 to beta actin level at 5 uM by Western blot analysis (Rvb= 1); assay type: functional
Summary of the method: (§1)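 Post-treatment cell lysates were probed by Western blot for CSC markers, with β-actin as the loading control. Band densitometry was normalized to DMSO-treated samples.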

[8] = tested on: BT-549; test: Cytotoxicity against human BT549 cells assessed as reduction in cell viability by MTT assay; assay type: functional, cell-based
[9] = tested on: BT-549; test: Effect on epithelial-mesenchymal transition in human BT549 cells assessed as ratio of E-cadherin to beta-actin level at 5 uM by Western blot analysis (reference value: 1); assay type: functional
[10] = tested on: MDA-MB-231; test: Effect on epithelial-mesenchymal transition in human MDA-MB-231 cells assessed as ratio of E-cadherin to beta-actin level at 5 uM by Western blot analysis (reference value: 1); assay type: functional
[11] = tested on: MCF-10A; test: Cytotoxicity against human MCF10A cells assessed as reduction in cell viability at 5 uM by MTT assay; assay type: cell-based
[12] = tested on: BT-549; test: Induction of apoptosis in nuclear fractions of human BT549 cells assessed as ratio of PARP to beta-actin level at 10 uM by western blot analysis (reference value: 1); assay type: functional
[13] = tested on: MCF7; test: Induction of apoptosis in human MCF7 cells assessed as ratio of cleaved caspase-8 to beta-actin level at 5 uM by western blot analysis (reference value: 1); assay type: functional
[14] = tested on: MCF-10A; test: Induction of apoptosis in human MCF10A cells assessed as ratio of cleaved caspase-3 to beta-actin level at 5 uM by western blot analysis (reference value: 1); assay type: cell-based
[15] = tested on: BT-549; test: Induction of apoptosis in human BT549 cells assessed as ratio of cleaved caspase-8 to beta-actin level at 5 uM by western blot analysis (reference value: 1); assay type: functional
[16] = tested on: MCF7; test: Cytotoxicity against human MCF7 cells assessed as reduction in cell viability at 5 uM by MTT assay; assay type: functional
[17] = tested on: BT-549; test: Inhibition of mammosphere formation in human BT549 cells assessed as ratio of KLF4 to beta actin level at 5 uM by Western blot analysis (Rvb= 1); assay type: functional
[18] = tested on: MCF7; test: Inhibition of mammosphere formation in human MCF7 cells assessed as ratio of KLF4 to beta actin level at 5 uM by Western blot analysis (Rvb= 1); assay type: functional; summary of the method: as §1
[19] = tested on: MDA-MB-231; test: Effect on epithelial-mesenchymal transition in human MDA-MB-231 cells assessed as ratio of slug to beta-actin level at 5 uM by Western blot analysis (reference value: 1); assay type: functional
[20] = tested on: MDA-MB-231; test: Cytotoxicity against human MDA-MB-231 cells assessed as reduction in cell viability by MTT assay; assay type: functional, cell-based
[21] = tested on: BT-549; test: Effect on epithelial-mesenchymal transition in human BT549 cells assessed as ratio of slug to beta-actin level at 5 uM by Western blot analysis (reference value: 1); assay type: functional
[22] = tested on: BT-549; test: Cytotoxicity against human BT549 cells assessed as reduction in cell viability at 5 uM by MTT assay; assay type: functional
[23] = tested on: BT-549; test: Induction of apoptosis in human BT549 cells assessed as ratio of cleaved caspase-3 to beta-actin level at 5 uM by western blot analysis (reference value: 1); assay type: functional
[24] = tested on: MCF-10A; test: Induction of apoptosis in human MCF10A cells assessed as ratio of cleaved caspase-9 to beta-actin level at 5 uM by western blot analysis (reference value: 1); assay type: cell-based
[25] = tested on: MDA-MB-231; test: Effect on epithelial-mesenchymal transition in human MDA-MB-231 cells assessed as ratio of vimentin to beta-actin level at 5 uM by Western blot analysis (reference value: 1); assay type: functional
[26] = tested on: BT-549; test: Induction of apoptosis in human BT549 cells assessed as ratio of cleaved caspase-9 to beta-actin level at 5 uM by western blot analysis (reference value: 1); assay type: functional
[27] = tested on: MDA-MB-231; test: Cytotoxicity against human MDA-MB-231 cells assessed as reduction in cell viability at 5 uM by MTT assay; assay type: functional
[28] = tested on: BT-549; test: Inhibition of mammosphere formation in human BT549 cells assessed as ratio of C-Myc to beta actin level at 5 uM by Western blot analysis (Rvb= 1); assay type: functional
[29] = tested on: MCF7; test: Inhibition of mammosphere formation in human MCF7 cells assessed as ratio of Sox2 to beta actin level at 5 uM by Western blot analysis (Rvb= 1); assay type: functional; summary of the method: as §1
[30] = tested on: MCF7; test: Inhibition of mammosphere formation in human MCF7 cells assessed as ratio of Oct4A to beta actin level at 5 uM by Western blot analysis (Rvb= 1); assay type: functional; summary of the method: as §1
[31] = tested on: MDA-MB-231; test: Anti-migratory activity against human MDA-MB-231 cells assessed as reduction in wound closure at 5 uM up to 24 hrs by wound-healing assay; assay type: functional, cell-based
Summary of the method: (§2)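 MDA-MB-231 monolayer was scratched to make a wound gap. Cells were treated alongside a DMSO vehicle control, and migration into the gap was imaged at 24 h.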

[32] = tested on: MCF-10A; test: Induction of apoptosis in human MCF10A cells assessed as ratio of cleaved caspase-8 to beta-actin level at 5 uM by western blot analysis (reference value: 1); assay type: cell-based
[33] = tested on: MCF7; test: Induction of apoptosis in human MCF7 cells assessed as ratio of cleaved caspase-9 to beta-actin level at 5 uM by western blot analysis (reference value: 1); assay type: functional
[34] = tested on: BT-549; test: Effect on epithelial-mesenchymal transition in human BT549 cells assessed as ratio of vimentin to beta-actin level at 5 uM by Western blot analysis (reference value: 1); assay type: functional
[35] = tested on: MDA-MB-231; test: Induction of apoptosis in nuclear fractions of human MDA-MB-231 cells assessed as ratio of cleaved PARP to beta-actin level at 10 uM by western blot analysis (reference value: 1); assay type: functional
[36] = tested on: MCF7; test: Inhibition of mammosphere formation in human MCF7 cells assessed as ratio of C-Myc to beta actin level at 5 uM by Western blot analysis (Rvb= 1); assay type: functional; summary of the method: as §1
[37] = tested on: MDA-MB-231; test: Induction of apoptosis in human MDA-MB-231 cells assessed as ratio of cleaved caspase-3 to beta-actin level at 5 uM by western blot analysis (reference value: 1); assay type: functional
[38] = tested on: MDA-MB-231; test: Induction of apoptosis in human MDA-MB-231 cells assessed as ratio of cleaved caspase-8 to beta-actin level at 5 uM by western blot analysis (reference value: 1); assay type: functional
[39] = tested on: MCF7; test: Induction of apoptosis in human MCF7 cells assessed as ratio of cleaved caspase-3 to beta-actin level at 5 uM by western blot analysis (reference value: 1); assay type: functional
[40] = tested on: MCF7; test: Inhibition of colony formation in human MCF7 cells at 5 uM supplemented with fresh medium containing compound every 3 to 4 days for 7 days by crystal violet staining based adherent cell colony-forming assay; assay type: functional
Summary of the method: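 MCF-7 cells were plated for adherent colony formation and treated for 7 days. Colonies were counted at the end of treatment and normalized to untreated samples.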

[41] = tested on: MDA-MB-231; test: Inhibition of mammosphere formation in human MDA-MB-231 cells assessed as ratio of C-Myc to beta actin level at 5 uM by Western blot analysis (Rvb= 1); assay type: functional; summary of the method: as §1
[42] = tested on: MCF7; test: Inhibition of mammosphere formation in human MCF7 cells at 10 uM after 7 days by microscopic method; assay type: functional, cell-based
Summary of the method: (§3)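 MCF-7 cells were grown under mammosphere-forming conditions with compound. Spheres 60 μm or larger were counted for quantitation.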

[43] = tested on: MCF7; test: Inhibition of mammosphere formation in human MCF7 cells assessed as ratio of Nanog to beta actin level at 5 uM by Western blot analysis (Rvb= 1); assay type: functional; summary of the method: as §1
[44] = tested on: MDA-MB-231; test: Effect on beta-catenin translocation in nuclear fraction of human MDA-MB-231 cells assessed as ratio of beta-catenin to beta-actin level at 10 uM by Western blot analysis (reference value: 1); assay type: functional
[45] = tested on: MDA-MB-231; test: Inhibition of colony formation in human MDA-MB-231 cells at 10 uM supplemented with fresh medium containing compound every 3 days for 10 days by microscopic method based soft agar colony formation assay; assay type: functional, cell-based
[46] = tested on: MCF7; test: Down regulation of KLF4 expression in human MCF7 cells at 5 uM by Western blot analysis; assay type: functional
Summary of the method: (§4)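 MCF-7 cells were treated and lysates probed by Western blot for CSC-related markers, with β-actin as loading control. Band densitometry was normalized to DMSO-treated samples.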

[47] = tested on: MDA-MB-231; test: Anti-migratory activity against human MDA-MB-231 cells assessed as reduction in wound closure at 2 uM up to 24 hrs by wound-healing assay; assay type: functional, cell-based; summary of the method: as §2
[48] = tested on: MCF7; test: Down regulation of c-Myc expression in human MCF7 cells at 5 uM by Western blot analysis; assay type: functional; summary of the method: as §4
[49] = tested on: MDA-MB-231; test: Inhibition of colony formation in human MDA-MB-231 cells at 2 uM supplemented with fresh medium containing compound every 3 days for 10 days by microscopic method based soft agar colony formation assay relative to control; assay type: functional
[50] = tested on: MCF7; test: Down regulation of Oct4A expression in human MCF7 cells at 5 uM by Western blot analysis; assay type: functional; summary of the method: as §4
[51] = tested on: MDA-MB-231; test: Down regulation of KLF4 expression in human MDA-MB-231 cells at 5 uM by Western blot analysis; assay type: functional
[52] = tested on: MCF7; test: Inhibition of mammosphere formation in human MCF7 cells at 2 uM after 7 days by microscopic method; assay type: functional, cell-based; summary of the method: as §3
[53] = tested on: MCF-10A; test: Cytotoxicity against human MCF10A cells assessed as reduction in cell viability by MTT assay; assay type: cell-based
[54] = tested on: MCF7; test: Down regulation of Nanog expression in human MCF7 cells at 5 uM by Western blot analysis; assay type: functional; summary of the method: as §4

C=C(c1ccc(C(=O)O)cc1)c1cc2c(cc1C)C(C)(C)CCC2(C)C [BEXAROTENE]
Ratio [1]: 3.2
Ratio [2]: 2.4
Ratio [3]: 1.7
Ratio [4]: 0.9
Ratio [5]: 2.2
Ratio [6]: 0.7
Ratio [7]: 1.3
EC50 [8]: > 56 µM
Ratio [9]: 9.2
Ratio [10]: 10.8
Activity [11]: Non-Toxic
Ratio [12]: 1.8
Ratio [13]: 1
Ratio [14]: 0.95
Ratio [15]: 1.1
Activity [16]: inactive
Ratio [17]: 1.2
Ratio [18]: 1
Ratio [19]: 1
EC50 [20]: > 56 µM
Ratio [21]: 1.3
Activity [22]: inactive
Ratio [23]: 1.1
Ratio [24]: 1.1
Ratio [25]: 0.4
Ratio [26]: 1.3
Activity [27]: inactive
Ratio [28]: 1.4
Ratio [29]: 0.8
Ratio [30]: 1.2
Activity [31]: inactive
Ratio [32]: 1
Ratio [33]: 1.2
Ratio [34]: 0.9
Ratio [35]: 1.6
Ratio [36]: 1
Ratio [37]: 2.7
Ratio [38]: 3.4
Ratio [39]: 0.9
inhibition [40]: inactive
Ratio [41]: 1.2
inhibition [42]: inactive
Ratio [43]: 1
Ratio [44]: 1.8
inhibition [45]: inactive

C=C(c1ccc(C(=O)NCCN(CC)CC)cc1)c1cc2c(cc1C)C(C)(C)CCC2(C)C
Ratio [1]: 2.5
Ratio [7]: 0.5
EC50 [8]: < 10 µM
Ratio [9]: 2.4
Ratio [10]: 1.9
Activity [46]: 10 - 30%
Ratio [13]: 1
Activity [47]: Active
Ratio [14]: 1.1
Ratio [15]: 2.1
Activity [16]: 40%
Ratio [17]: 0.5
Activity [48]: 10 - 30%
Ratio [18]: 0.9
Ratio [19]: 0.9
EC50 [20]: < 10 µM
Ratio [21]: 0.4
Activity [22]: 60%
Ratio [23]: 2.6
Ratio [24]: 1
Ratio [25]: 0.4
Ratio [26]: 2.3
Activity [27]: 60%
Ratio [28]: 0.9
Ratio [29]: 0.9
Ratio [30]: 0.5
Ratio [32]: 1
inhibition (INH) [49]: 90%
Ratio [33]: 1
Activity [50]: 50%
Ratio [34]: 0.4
Activity [51]: 50%
Ratio [36]: 0.7
inhibition [52]: Active
Ratio [37]: 1.3
Ratio [38]: 1.5
Ratio [39]: 0.9
Activity [53]: Non-Toxic
Activity [54]: 20%
inhibition (INH) [40]: 80%
Ratio [41]: 0.9
Ratio [43]: 0.8
